# Calls of active or inactive are those of the source. The calls are words filed in the database; no cut-off is given here.
# What was measured:
# [1] = Growth inhibition of human RPMI8266 cells; format: functional
# Method in brief: (§1)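 Five-dose testing was run within the NCI (Bethesda) in vitro Anticancer Screen Program on a panel of 53 human tumour cell lines from nine cancer types. Growth inhibition is reported as GI50.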
# K562 = experiment: Growth inhibition of human K562 cells; format: functional; method in brief: as §1
# A549 = experiment: Growth inhibition of human A549 cells; format: functional; method in brief: as §1
# EKVX = experiment: Growth inhibition of human EKVX cells; format: functional; method in brief: as §1
# HOP-62 = experiment: Growth inhibition of human HOP62 cells; format: functional; method in brief: as §1
# HOP-92 = experiment: Growth inhibition of human HOP92 cells; format: functional; method in brief: as §1
# NCI-H226 = experiment: Growth inhibition of human NCI-H226 cells; format: functional; method in brief: as §1
# NCI-H23 = experiment: Growth inhibition of human NCI-H23 cells; format: functional; method in brief: as §1
# NCI-H322M = experiment: Growth inhibition of human NCI-H322M cells; format: functional; method in brief: as §1
# NCI-H460 = experiment: Growth inhibition of human NCI-H460 cells; format: functional; method in brief: as §1
# NCI-H522 = experiment: Growth inhibition of human NCI-H522 cells; format: functional; method in brief: as §1
# COLO 205 = experiment: Growth inhibition of human COLO205 cells; format: functional; method in brief: as §1
# HCC 2998 = experiment: Growth inhibition of human HCC2998 cells; format: functional; method in brief: as §1
# HCT-116 = experiment: Growth inhibition of human HCT116 cells; format: functional; method in brief: as §1
# HCT-15 = experiment: Growth inhibition of human HCT15 cells; format: functional; method in brief: as §1
# HT-29 = experiment: Growth inhibition of human HT-29 cells; format: functional; method in brief: as §1
# KM12 = experiment: Growth inhibition of human KM12 cells; format: functional; method in brief: as §1
# SW-620 = experiment: Growth inhibition of human SW620 cells; format: functional
# Method in brief: (§2)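 Compounds that passed a preliminary screen were tested at five doses in the NCI (Bethesda) in vitro Anticancer Screen Program against a 53-line human tumour panel spanning leukemia, lung, colon, CNS, melanoma, ovarian, renal, prostate and breast. Growth inhibition is reported as GI50.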
# SF-268 = experiment: Growth inhibition of human SF268 cells; format: functional; method in brief: as §1
# SF-295 = experiment: Growth inhibition of human SF295 cells; format: functional; method in brief: as §1
# SF-539 = experiment: Growth inhibition of human SF539 cells; format: functional; method in brief: as §1
# SNB-19 = experiment: Growth inhibition of human SNB19 cells; format: functional; method in brief: as §2
# SNB-75 = experiment: Growth inhibition of human SNB75 cells; format: functional; method in brief: as §2
# U-251 = experiment: Growth inhibition of human U251 cells; format: functional; method in brief: as §2
# A498 = experiment: Growth inhibition of human A498 cells; format: functional; method in brief: as §1
# 786-0 = experiment: Growth inhibition of human 786-0 cells; format: functional; method in brief: as §1
# ACHN = experiment: Growth inhibition of human ACHN cells; format: functional; method in brief: as §1
# CAKI-1 = experiment: Growth inhibition of human Caki1 cells; format: functional; method in brief: as §1
# RXF 393 = experiment: Growth inhibition of human RXF393 cells; format: functional; method in brief: as §1
# SN12C = experiment: Growth inhibition of human SN12C cells; format: functional; method in brief: as §2
# TK-10 = experiment: Growth inhibition of human TK10 cells; format: functional; method in brief: as §2
# UO-31 = experiment: Growth inhibition of human UO31 cells; format: functional; method in brief: as §2
# PC-3 = experiment: Growth inhibition of human PC3 cells; format: functional; method in brief: as §1
# OVCAR-3 = experiment: Growth inhibition of human OVCAR-3 cells; format: functional; method in brief: as §1
# OVCAR-4 = experiment: Growth inhibition of human OVCAR4 cells; format: functional; method in brief: as §1
# OVCAR-5 = experiment: Growth inhibition of human OVCAR5 cells; format: functional; method in brief: as §1
# OVCAR-8 = experiment: Growth inhibition of human OVCAR8 cells; format: functional; method in brief: as §1
# NCI/ADR-RES = experiment: Growth inhibition of human NCI/ADR-RES cells; format: functional; method in brief: as §1
# SK-OV-3 = experiment: Growth inhibition of human SKOV3 cells; format: functional; method in brief: as §2
# MCF7 [2] = experiment: Growth inhibition of human MCF7 cells; format: functional; method in brief: as §1
# MDA-MB-231 = experiment: Growth inhibition of human MDA-MB-231 cells; format: functional; method in brief: as §1
# [3] = Growth inhibition of human Hs 578T cells; format: functional; method in brief: as §1
# BT-549 = experiment: Growth inhibition of human BT549 cells; format: functional; method in brief: as §1
# T47D = experiment: Growth inhibition of human T47D cells; format: functional; method in brief: as §2
# LOX IMVI = experiment: Growth inhibition of human LOXIMVI cells; format: functional; method in brief: as §1
# Malme-3M = experiment: Growth inhibition of human MALME-3M cells; format: functional; method in brief: as §1
# M14 = experiment: Growth inhibition of human M14 cells; format: functional; method in brief: as §1
# MDA-MB-435 = experiment: Growth inhibition of human MDA-MB-435 cells; format: functional; method in brief: as §1
# SK-MEL-2 = experiment: Growth inhibition of human SK-MEL-2 cells; format: functional; method in brief: as §1
# SK-MEL-28 = experiment: Growth inhibition of human SK-MEL-28 cells; format: functional; method in brief: as §1
# SK-MEL-5 = experiment: Growth inhibition of human SK-MEL-5 cells; format: functional; method in brief: as §1
# UACC-257 = experiment: Growth inhibition of human UACC257 cells; format: functional; method in brief: as §2
# UACC-62 = experiment: Growth inhibition of human UACC62 cells; format: functional; method in brief: as §2
# MCF7 [4] = experiment: Cell cycle arrest in human MCF7 cells assessed as accumulation at G0 phase at 10 uM after 24 hrs by FACS analysis; format: functional
# Method in brief: (§3)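 MCF-7 breast carcinoma cells were exposed to 10 µM test compound for 24 h, with DMSO as the vehicle control. Cell-cycle distribution was read by FACS as the percentage of cells in G0, G1, S and G2/M.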
# MCF7 [5] = experiment: Cell cycle arrest in human MCF7 cells assessed as accumulation at G1 phase at 10 uM after 24 hrs by FACS analysis; format: functional; method in brief: as §3
# MCF7 [6] = experiment: Cell cycle arrest in human MCF7 cells assessed as accumulation at S phase at 10 uM after 24 hrs by FACS analysis; format: functional; method in brief: as §3
# MCF7 [7] = experiment: Cell cycle arrest in human MCF7 cells assessed as accumulation at G2/M phase at 10 uM after 24 hrs by FACS analysis; format: functional; method in brief: as §3
# MCF7 [8] = experiment: Cell cycle arrest in human MCF7 cells assessed as accumulation at G0 phase at 30 uM after 24 hrs by FACS analysis; format: functional
# Method in brief: (§4)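 MCF-7 cells were treated at 30 µM for 24 h alongside a DMSO control. Fractions in G0, G1, S and G2/M phases were measured by FACS, and values are means of three experiments.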
# MCF7 [9] = experiment: Cell cycle arrest in human MCF7 cells assessed as accumulation at G1 phase at 30 uM after 24 hrs by FACS analysis; format: functional; method in brief: as §4
# MCF7 [10] = experiment: Cell cycle arrest in human MCF7 cells assessed as accumulation at S phase at 30 uM after 24 hrs by FACS analysis; format: functional; method in brief: as §4
# MCF7 [11] = experiment: Cell cycle arrest in human MCF7 cells assessed as accumulation at G2/M phase at 30 uM after 24 hrs by FACS analysis; format: functional; method in brief: as §4
# MCF7 [12] = experiment: Induction of apoptosis in human MCF7 cells assessed as decrease in procaspase 7 level at 30 uM after 24 hrs by Western blot analysis; format: functional, cell-based
# Method in brief: (§5)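 MCF-7 breast carcinoma cells were exposed to 30 µM compound for 24 h, with CA-4 as positive control. Cell lysates were then immunoblotted with antibodies to procaspase-7 and cleavage-specific PARP, using β-actin as loading control.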
# MCF7 [13] = experiment: Induction of apoptosis in human MCF7 cells assessed as […] in PARP cleavage at 30 uM after 24 hrs by Western blot analysis; format: functional, cell-based; method in brief: as §5
structure (smiles),measurement,setting,value
COc1cc(/C=C/C(=O)c2cccc(-n3cc(-c4ccc(Cl)cc4)[nH]c3=O)c2)ccc1O,GI50,[1],1.33 µM
same,GI50,K562,1.42 µM
same,GI50,A549,6.78 µM
same,GI50,EKVX,9.61 µM
same,GI50,HOP-62,2.84 µM
same,GI50,HOP-92,1.26 µM
same,GI50,NCI-H226,2.77 µM
same,GI50,NCI-H23,3.18 µM
same,GI50,NCI-H322M,4.58 µM
same,GI50,NCI-H460,3.9 µM
same,GI50,NCI-H522,2.36 µM
same,GI50,COLO 205,3.4 µM
same,GI50,HCC 2998,1.85 µM
same,GI50,HCT-116,1.46 µM
same,GI50,HCT-15,1.8 µM
same,GI50,HT-29,2.97 µM
same,GI50,KM12,1.48 µM
same,GI50,SW-620,2 µM
same,GI50,SF-268,2.5 µM
same,GI50,SF-295,10.5 µM
same,GI50,SF-539,1.78 µM
same,GI50,SNB-19,3.17 µM
same,GI50,SNB-75,2.75 µM
same,GI50,U-251,2.23 µM
same,GI50,A498,2.82 µM
same,GI50,786-0,2.07 µM
same,GI50,ACHN,2.19 µM
same,GI50,CAKI-1,2.64 µM
same,GI50,RXF 393,6.4 µM
same,GI50,SN12C,2.87 µM
same,GI50,TK-10,4.67 µM
same,GI50,UO-31,1.67 µM
same,GI50,PC-3,1.95 µM
same,GI50,OVCAR-3,1.56 µM
same,GI50,OVCAR-4,4.64 µM
same,GI50,OVCAR-5,2 µM
same,GI50,OVCAR-8,4.18 µM
same,GI50,NCI/ADR-RES,2.28 µM
same,GI50,SK-OV-3,3.19 µM
same,GI50,MCF7 [2],2.3 µM
same,GI50,MDA-MB-231,3.87 µM
same,GI50,[3],4.67 µM
same,GI50,BT-549,2.52 µM
same,GI50,T47D,3.09 µM
same,GI50,LOX IMVI,1.63 µM
same,GI50,Malme-3M,3.06 µM
same,GI50,M14,2.86 µM
same,GI50,MDA-MB-435,2.25 µM
same,GI50,SK-MEL-2,3.66 µM
same,GI50,SK-MEL-28,2.06 µM
same,GI50,SK-MEL-5,1.8 µM
same,GI50,UACC-257,8.69 µM
same,GI50,UACC-62,2.74 µM
same,Activity,MCF7 [4],3.56%
same,Activity,MCF7 [5],46.69%
same,Activity,MCF7 [6],18.1%
same,Activity,MCF7 [7],31.65%
same,Activity,MCF7 [8],32.89%
same,Activity,MCF7 [9],50.61%
same,Activity,MCF7 [10],6.17%
same,Activity,MCF7 [11],10.35%
same,Activity,MCF7 [12],Active
same,Activity,MCF7 [13],Active
